The record followed here is ChEMBL document CHEMBL1132403, “Prospective identification of biologically active structures by topomer shape similarity searching” (J Med Chem, 1999).

The target in this experiment is T1, Type-1 angiotensin II receptor B (Rattus norvegicus) (UniProt P29089).
T1 sequence (whole entry): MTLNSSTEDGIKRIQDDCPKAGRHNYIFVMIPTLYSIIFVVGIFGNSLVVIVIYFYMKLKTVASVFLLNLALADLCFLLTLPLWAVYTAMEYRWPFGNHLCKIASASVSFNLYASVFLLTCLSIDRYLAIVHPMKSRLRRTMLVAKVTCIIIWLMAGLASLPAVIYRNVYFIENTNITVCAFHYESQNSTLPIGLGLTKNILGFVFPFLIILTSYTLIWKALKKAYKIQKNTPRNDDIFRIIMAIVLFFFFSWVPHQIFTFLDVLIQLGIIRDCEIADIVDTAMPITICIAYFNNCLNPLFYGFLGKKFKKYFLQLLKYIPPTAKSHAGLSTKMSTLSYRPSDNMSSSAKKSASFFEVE
The experiment is described as follows: Percent displacement of [125I]Sar, Ile-Angiotensin II (A II) binding to rat Angiotensin II receptor, type 1. Also noted: concentration or dose not given beside the values. The gist of the method:
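Whole-cell competition binding on rat aortic smooth muscle cells expressing rat AT1, seeded 24 h before assay. Radioligand [125I]Sar,Ile-angiotensin II at 0.2 nM in DMEM pH 7.4 with 5 mM MgCl2, 1 mM EDTA and 0.1% BSA. Incubation 2 h at 25 °C with mild shaking. Nonspecific binding defined by 10 μM angiotensin II (final). Cells washed twice with PBS, lysed in 1% Triton X/0.1% BSA, and counted on a γ counter. Assay variability at least ±20%.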
In general terms: Loss of bound radioactivity is the signal in a displacement assay; it reports binding, not function.
For the compound `Clc1nc2ccccc2n1Cc1ccc(-c2ccccc2Cc2nnn[nH]2)cc1`, the Displacement amounted to 31%.

`CCOC(=O)c1cc2ccccc2n1Cc1cccc(-c2ccccc2CC(=O)O)c1` returned a Displacement of 30%.

For `c1ccc(-c2ccc(Cn3c(-c4cscn4)nc4ccccc43)cc2)c(Cc2nnn[nH]2)c1`, the Displacement is 35%.

For `CN(C)c1cnnc2ncn(Cc3cccc(-c4ccccc4C(=O)O)c3)c12`, the Displacement was 47%.

Consider `CC(C)c1nc2ccccc2n1Cc1ccc(-c2ccccc2-c2nn[nH]n2)cc1`, for which the Displacement amounted to 69%.

Compound `CCCc1nccn1Cc1ccc(-c2ccccc2C(=O)O)cc1` registered a Displacement of 37%.

Turning to `O=C1COc2cccnc2N1Cc1cccc(-c2cccc(Cc3nnn[nH]3)c2)c1`, the Displacement was determined as 21%.

For the compound `O=C(O)c1cccc(-c2ccc(CN3C(=O)C(=O)c4c(Cl)ccc(Cl)c43)cc2)c1`, the Displacement was found to be 31%.

Compound `CSc1nc2ccccc2n1Cc1ccc(-c2ccccc2Cc2nnn[nH]2)cc1` yielded a Displacement of 38%.

`O=C(O)c1cccc(-c2ccc(Cn3c(C(F)(F)F)nc4ccccc43)cc2)c1` had a Displacement of 33%.
